Bioassay records as filed in PubChem.
RAD54 branch: blocks human RAD54 Holliday junction branch migration. FAM/BHQ fluorescence. inhibition, % at 10.4 µM. hit rate 0.14% among 360,000. AID 602329. Q92698;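 active = mean normalized replicate activity at least 40 and at least half of replicates scoring 40 or more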;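 note: inhibitors cause a drop in the FAM fluorescence signal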
Target sequence (Q92698 whole entry, looked up): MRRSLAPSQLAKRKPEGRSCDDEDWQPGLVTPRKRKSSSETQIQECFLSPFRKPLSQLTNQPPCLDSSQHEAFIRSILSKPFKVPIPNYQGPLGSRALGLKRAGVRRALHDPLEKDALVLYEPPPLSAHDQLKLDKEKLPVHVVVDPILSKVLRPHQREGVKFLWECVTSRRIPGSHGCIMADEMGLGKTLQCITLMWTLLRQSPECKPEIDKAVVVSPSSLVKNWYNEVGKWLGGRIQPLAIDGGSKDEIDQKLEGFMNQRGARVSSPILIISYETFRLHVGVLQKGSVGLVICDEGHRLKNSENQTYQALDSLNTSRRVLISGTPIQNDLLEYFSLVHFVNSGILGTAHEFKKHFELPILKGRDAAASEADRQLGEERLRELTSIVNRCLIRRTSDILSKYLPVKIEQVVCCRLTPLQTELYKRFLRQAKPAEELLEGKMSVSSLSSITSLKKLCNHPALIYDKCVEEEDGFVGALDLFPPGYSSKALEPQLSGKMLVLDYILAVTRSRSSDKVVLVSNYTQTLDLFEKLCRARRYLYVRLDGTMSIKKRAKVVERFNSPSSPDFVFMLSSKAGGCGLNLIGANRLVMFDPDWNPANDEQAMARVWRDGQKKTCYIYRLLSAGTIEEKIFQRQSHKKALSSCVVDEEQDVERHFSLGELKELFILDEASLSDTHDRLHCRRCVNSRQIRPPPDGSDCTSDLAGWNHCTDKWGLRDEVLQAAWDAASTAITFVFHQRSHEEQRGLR
RAD52 inh: RAD52 (human) annealing inhibition. P43351. recombinant RAD52 DNA annealing, FRET fluorescence. inhibition, % at 18.7 µM. hit rate 0.46% among 360,000. AID 651710;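 active = every replicate showing at least 50% inhibition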
GSIS activator: primary screen for activators of insulin secretion dependent on glucose, INS-1E cells, GLuc reporter luminescence | hit rate 0.61% among 370,000 | activation, % at 16.6 µM | INS-1E GLuc reporter insulin secretion, 2-3 h;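 active = lowest replicate activation of at least 40%, so every replicate reaches that level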
S100A4 inh HTS: blocks human S100A4 binding to myosin IIA peptide | S100A4/TAMRA-MyoIIA peptide fluorescence polarization | hit rate 0.14% among 360,000 | inhibition, % at 10.7 µM | AID 652163;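 active = mean inhibition of at least 70% across replicates, with every replicate also reaching that level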
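incubation = readout 5 min after mixing, signal stable up to 60 min | system = S100A4 monomer protein | buffer or medium = HEPES pH 7.2 with CaCl2, KCl, NaCl, DTT, Triton | benchmarks = neutral control DMSO, positive control TFP | also added = fluorescent myosin IIA peptide, 5 nM | compound dosing = one concentration per compound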
MLL AF4-AF9 inh: inhibitors of human MLL-AF4/AF9 interaction; P42568; AlphaScreen, biotin-AF4 peptide binding to FLAG-AF9; inhibition, % at 10 µM; hit rate 0.47% among 350,000; AID 651704;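 active = every replicate reaching a set inhibition limit, whatever the replicate mean, cut at about 25% in these data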
A number is an active result; n = inactive; u = inconclusive; x = no result shown; ! = a repeat was not active. Most compounds without a hit are left out; they make up all but 1.3% or so of the library.

SMILES | RAD54 branch | RAD52 inh | GSIS activator | S100A4 inh HTS | MLL AF4-AF9 inh
CCC(=O)Nc1ccc(NC(=S)NC(=O)c2oc3ccccc3c2C)cc1 | n | x | 60 | x | x
CC1Oc2ccccc2N(Cc2cccc(F)c2)C1=O (centres undefined) | n | n | 43 | n | n
CCCNC(=O)N1CC2(CCN(Cc3cccc(OC)c3)CC2)c2c([nH]c3cc(OC)ccc23)[C@H]1CO | x | x | n | x | n
O=C(Nc1ccc(F)cc1)c1cccnc1Oc1ccccc1 | n | n | 89 | n | n
CC(C)C#Cc1cnc2c(c1)C(=O)N([C@H](C)CO)C[C@H](C)[C@H](CN(C)C(=O)Nc1ccc(F)cc1)O2 | n | n | n | 78 | n
COc1ccc(S(=O)(=O)N(C)C[C@@H]2Oc3ccc(NC(=O)Cn4cnnn4)cc3CC(=O)N([C@@H](C)CO)C[C@H]2C)cc1 | n | n | n | n | n
C[C@@H]1CN([C@@H](C)CO)C(=O)c2cccc(N(C)C)c2O[C@@H]1CN(C)S(=O)(=O)c1ccc(Cl)cc1 | n | n | n | n | n
Cc1onc(-c2ccccc2)c1C(=O)NCC1CCN(C(=O)C(=O)c2cccs2)CC1 | x | n | x | n | n
O=C(Nc1nnc(CCS(=O)(=O)c2ccc3ccccc3c2)s1)c1cccs1 | n | x | 106 | x | x
O=C(C[C@H]1C=C[C@H](NC(=O)c2ccccc2)[C@H](CO)O1)NCc1ccncn1 | n | n | n | n | n
Cc1ccccc1S(=O)(=O)NC(=O)C1(C)CCN1C(=O)C1(c2ccc(Cl)cc2)CCC1 (centres undefined) | n | n | n | n | n
CO[C@@H]1CN(C)C(=O)c2ccc(NC(C)=O)cc2OC[C@H](C)N(CC2CCCCC2)C[C@@H]1C | n | n | n | n | n
CCOC(=O)c1c(C)oc2cc(Cl)c(O)c(CN(C)C)c12 | x | n | n | n | n
Cc1ccc(S(=O)(=O)N2[C@@H]3CNC[C@H]2C3c2ccc(-c3cccc(C)c3)cc2)cc1 (some centres undefined) | x | 51.4! | n | n | n
CCC(=O)N(C)C[C@@H]1Oc2ncc(C#Cc3ccncc3)cc2C(=O)N([C@H](C)CO)C[C@@H]1C | n | n | n | n | n
COc1cc(OC)c(OC)cc1/C=N/n1c(C)nc2ccccc2c1=O | n | n | 43 | n | n
COc1ccc2ccc3cccc[n+]3c2c1 | 51 | n | n | n | n
CO[C@H]1CN(C)C(=O)c2ccc(NC(=O)c3ccccc3)cc2OC[C@@H](C)N(C(C)=O)C[C@H]1C | n | n | n | n | n
CC(=O)c1nn(-c2ccc(Br)cc2)cc1C(=O)c1ccccc1 | x | x | 54.2 | x | x
O=C(NC[C@H]1CC[C@H]2[C@H](CN2C(=O)NC2CCCC2)O1)c1ccc2c(c1)OCO2 | x | n | x | n | n
CCCNC(=O)N1CC2(C1)[C@H](c1ccccc1)[C@@H](CO)N2Cc1ccc(F)cc1 | x | n | n | n | n
O=C(C[C@@H]1CC[C@@H]2[C@H](COC[C@@H](O)CN2S(=O)(=O)c2ccccc2)O1)NCCN1CCCC1 | x | n | n | n | n
c1ncc(-c2ccc(C3[C@@H]4CN(Cc5ccc6c(c5)OCO6)C[C@H]3N4)cc2)cn1 (some centres undefined) | x | 51 | n | n | n
CCOC(=O)N1CCN(S(=O)(=O)c2ccc3c4c(cccc24)C(=O)N3)CC1 | n | n | 42 | n | n
CN1CCN(C(=O)c2ccc3c(c2)N(Cc2cccc(Cl)c2)C(=O)c2ccccc2S3=O)CC1 (centres undefined) | n | n | n | n | n
COc1ccc2c3c([nH]c2c1)[C@H](CO)N(C(=O)NC(C)C)CC31CCN(Cc2ccccc2)CC1 | x | x | n | x | n
COc1ccc(CN2CC3(C2)CN(C(=O)CN(C)C)[C@H](CO)c2[nH]c4cc(OC)ccc4c23)cc1 | x | 68.7 | n | n | n
COc1ccc2c3c(n(C)c2c1)[C@@H](CO)N(C(=O)Nc1ccc(F)cc1)CC31CN(Cc2ccccc2F)C1 | x | n | n | n | u
CCOC(=O)Cn1c(COc2ccccc2OC)[n+](C)c2ccccc21 | n | n | x | n | n
C[C@H](CO)N1C[C@H](C)[C@H](CN(C)Cc2ccncc2)Oc2c(NC(=O)C3CC3)cccc2C1=O | n | n | n | 126 | n
